# High-throughput results: PubChem BioAssay, several laboratories
# PMI act satM6P – human PMI activators, high substrate, primary screen, biochemical, fluorescence intensity, near-saturating mannose 6-phosphate. coupled PMI enzyme assay, resazurin fluorescence, 20 min; stronger effect = higher value; 1 = untreated enzyme, 0 = substrate-free blank. hit rate 0.34% among 190,000. Mannose-6-phosphate isomerase (Homo sapiens), P34949. activation factor at 20 µM. AID 1216, 2008;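 active = activation factor of 2 or more at 20 µM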
# Target sequence (P34949 whole entry, looked up): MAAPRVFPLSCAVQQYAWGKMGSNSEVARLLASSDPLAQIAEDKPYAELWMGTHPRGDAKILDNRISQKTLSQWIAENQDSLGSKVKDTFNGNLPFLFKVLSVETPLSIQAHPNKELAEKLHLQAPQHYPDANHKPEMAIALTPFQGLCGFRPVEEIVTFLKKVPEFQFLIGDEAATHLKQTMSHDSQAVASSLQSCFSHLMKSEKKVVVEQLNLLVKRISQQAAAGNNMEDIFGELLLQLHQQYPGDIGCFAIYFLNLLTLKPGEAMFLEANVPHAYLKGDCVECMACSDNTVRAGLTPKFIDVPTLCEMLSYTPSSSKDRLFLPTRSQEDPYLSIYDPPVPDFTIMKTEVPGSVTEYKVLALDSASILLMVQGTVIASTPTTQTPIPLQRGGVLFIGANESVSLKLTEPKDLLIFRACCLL
#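 Test system – human PMI in coupled enzyme assay · Timing – 20 min incubation at room temperature · Detection – Diaphorase-driven resazurin-to-resorufin fluorescence, excitation 544, emission 590 nm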
# Diaphorase inh – diaphorase inhibitors and chemical oxidizers, primary screen, counter-screen for diaphorase-coupled primary assays, biochemical, uHTS, resorufin fluorescence | hit rate 0.69% among 190,000 | inhibition, % at 20 µM | diaphorase resazurin-to-resorufin fluorescence, NADH, 16 min; bacterial (C. kluyveri) enzyme, not human | AID 1217, 2008;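 active = primary screen inhibition at 20 µM above a set limit, cut at about 50% in these data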;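 note: plate controls were DMSO with full reaction for no effect and wells lacking NADH for full effect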
#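 controls = No-NADH positive control and DMSO neutral control | system = Clostridium kluyveri diaphorase enzyme | timing = reaction incubation of 16 min at room temperature | signal = resorufin fluorescence 544/590 nm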
# Diaph act CS – compounds boosting diaphorase resazurin reduction – biochemical, uHTS, resorufin fluorescence, counter-screen for diaphorase-coupled primary assays, primary screen | Diaphorase/resazurin coupled assay, 16 min; stronger effect = higher value; 1 = vehicle wells, 0 = NADH-free wells | activation factor at 20 µM | hit rate 0.005% among 190,000 | AID 1229, 2008;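 active = diaphorase activity raised at least twofold by the compound at 20 µM; inactive = activation factor below 2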
#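 Measured by – red resorufin fluorescence at 544/590 nm excitation/emission · Test system – Clostridium kluyveri diaphorase, purified enzyme · Incubation – reaction time 16 min, room temperature · Buffer or medium – 50 mM HEPES pH 7.4 with 4.542 mM MgCl2, 0.005% Tween 20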
# PMI act – activators of human PMI, primary screen, biochemical, fluorescence intensity, near-Km mannose 6-phosphate | activation factor at 20 µM | hit rate 0.005% among 190,000 | purified human PMI, coupled resazurin fluorescence, 20 min; stronger effect = higher value; 1 = vehicle control, 0 substrate-free wells | Mannose-6-phosphate isomerase (Homo sapiens), P34949;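 active = activation factor of 2 or more at 20 µM, relative to plate controls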
# Redox H2O2 prof – compounds producing H2O2 with reducing agent – biochemical, NIH compound library profiling, artefact control for MLSCN library redox annotation, primary screen; AID 878, 2007; DTT-dependent redox cycling H2O2, phenol red/HRP absorbance; 100% = 100 µM peroxide control, 0% = buffer; activation, % at 10 µM; hit rate 0.03% among 200,000;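 active = activation of at least 50% relative to the plate's high and low controls in the primary single-dose screen; inactive = activation below 50%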;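 note: compound incubated with DTT at 0.8 mM final as the reducing agent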
# G6PDH CS – L. mesenteroides G6PDH inhibitors, counter-screen for G6PDH-coupled screening assays, biochemical, Leuconostoc mesenteroides enzyme; Purified L. mesenteroides G6PDH, diaphorase/resazurin coupled fluorescence, 45 min; inhibition, % at 5 µM; hit rate 0.12% among 200,000; in the data active = inhibition above about 50%
# * marks the source's active call; other numbers are inactive results; . = not tested or not shown. Compounds with a hit are over-represented: about 1.1% of the library has one in this group of screens.
SMILES,PMI act satM6P,Diaphorase inh,Diaph act CS,PMI act,Redox H2O2 prof,G6PDH CS
O=c1[nH]c(-c2ccccn2)nc2sc(-c3ccccc3)cc12,0.8,30.3,0.7,0.5,-0.6,12.9
CCc1cc2c(=O)n(CCC(C)C)c(=S)[nH]c2s1,1.1,55.6*,0.4,1.1,-0.7,-5.6
CCSc1ncc(/C=N/Nc2ccc(F)cc2)n1C,2*,25.2,0.7,1.2,-0.8,4.3
O=C(/C(=N/N=C/c1ccc(O)c(O)c1)c1ccccc1)c1ccccc1,0.8,51.3*,0.5,0.7,0.3,-5.4
O=C(COc1ccc([N+](=O)[O-])cc1)NC(C(=O)O)C(O)c1cccc([N+](=O)[O-])c1 (configuration not stated),1,19.8,0.8,1,0.8,15.1
O=C(O)c1ccccc1C(=O)NNc1ccc(Cl)cc1Cl,2.7*,3.8,1,1.7,-0.3,5.0
Cc1ccc(CNC(=O)c2cc3c(=O)n4ccccc4nc3n(Cc3ccco3)c2=N)cc1,1.2,90.3*,0.1,1.2,.,6.3
CC1CCc2c(sc(Nc3nc4c(F)cccc4s3)c2C(N)=O)C1 (configuration not stated),1.5,26.5,0.7,1.2,-0.2,-15.5
Cc1cccn2c(CNC3CCCc4ccccc43)c(C(=O)N3CCCCC3)nc12 (configuration not stated),0.9,17.0,0.8,0.9,0.0,8.1
COc1cccc(-c2cn3nc(C)c(C)nc3n2)c1,2.1*,-7.9,1.1,1.6,-0.1,19.7
COc1ccc(CSc2nnc3[nH]c(=O)cc(N)n23)cc1,1.1,6.3,0.9,1.1,-0.3,0.1
N=C1S/C(=C\c2ccc(-c3ccccc3C(=O)O)o2)C(=O)N1c1ccc2c(c1)OCO2,1.4,67.0*,0.3,0.1,-0.2,2.5
O=[N+]([O-])c1cccc(N/N=C/c2cccc(O)c2O)c1,0.6,52.0*,0.5,0.7,-0.7,25.3
Cc1cc2ccccn2c1C(=O)Nc1cccc(Cl)c1,1,13.0,0.9,1,-0.4,-1.8
O=[N+]([O-])c1cc(CN2CCN(c3ccccc3)CC2)c(O)c2ncccc12,0.6,9.6,0.9,1,-0.1,62.2*
Cc1ccnc(SCCn2c(N3CC(C)CC(C)C3)nc3c2c(=O)n(C)c(=O)n3C)n1 (configuration not stated),1,51.0*,0.5,1,-0.9,7.0
COc1ccc(NC(C)=O)cc1S(=O)(=O)Nc1ccc2c(c1)OCCO2,0.9,0.7,1,1,-0.3,17.3
Cc1ccc(N2C(=O)c3cccc4cccc(c34)C2=O)cc1,1,-15.3,1.2,1,-0.3,5.5
Cc1ccc(S(=O)(=O)CCC(=O)OCc2ccccc2F)cc1,0.9,15.9,0.8,0.9,-0.9,16.1
CC(C)C(=O)N/N=C/c1ccc(OCc2ccccc2)cc1,0.9,14.6,0.9,0.9,0.8,5.7
CC(C)(C)C1=CC(=O)C(N2CCOCC2)=CC1=O,0.3,31.9,0.7,0.9,0.1,54.8*
COC(=O)CNC(=S)NC(=O)c1ccc(C(C)(C)C)cc1,0.8,19.2,0.8,0.9,-0.1,12.3
O=C(O)c1cc(N/N=C/c2ccc(OCc3ccccc3)cc2)ccc1Cl,2.5*,8.6,0.9,1.7,-0.8,12.3
Oc1ccccc1C1Nc2cccc3cccc(c23)N1,0.6,34.3,0.7,0.9,3.8,19.3
CCCn1c(/N=C/c2ccccc2O)nc2ccccc21,0.9,10.1,0.9,0.9,0.9,9.7
SMILES,PMI act satM6P,Diaphorase inh,Diaph act CS,PMI act,Redox H2O2 prof,G6PDH CS
O=C(Nc1ccccn1)c1ccc(Br)c(S(=O)(=O)N2CCCCC2)c1,1.1,10.7,0.9,1.1,-0.2,-4.9
COc1ccc(C(=O)c2ccc(CC(=O)O)s2)cc1,2.4*,7.2,0.9,1.6,-1.5,2.6
N=c1c(C(=O)NCc2ccccc2)cc2c(=O)n3ccccc3nc2n1Cc1ccco1,1,67.5*,0.3,1,0.9,-1.4
Cc1ccc(S(=O)(=O)N2CCOCC2)cc1NC(=O)CSc1nnc2cc(C)c3ccccc3n12,0.9,53.7*,0.5,0.9,-0.8,10.2
COc1ccc(S(N)(=O)=O)cc1C(=O)N1CCCC1,1,0.7,1,1,-4.0,0.1
O=C(Cc1ccccc1)NC(NNc1ccccc1)(C(F)(F)F)C(F)(F)F,2.5*,10.6,0.9,1.7,-1.0,-0.2
CC1(C)Cc2ccccc2C2=NNC(=O)C2=N1,0.2,69.3*,0.3,0.2,-1.4,51.8*
Cc1ccc(-c2cc(-c3n[nH]c(=S)o3)c3ccccc3n2)cc1,2.2*,23.8,0.8,1.5,0.0,10.5
CCNc1ccc2noc3c2c1C(=O)c1ccccc1-3,0.5,35.8,0.6,0.7,0.5,0.4
O=C1c2cccc(O)c2C(=O)c2c(O)cccc21,0.8,25.5,0.7,1.2,3.7,17.4
COc1ccccc1N(Cc1ccccc1)S(=O)(=O)c1cc(C(=O)O)ccc1Cl,1,9.8,0.9,1,-0.5,5.2
Nc1c(C(=O)NCc2ccco2)sc2nc3c(cc12)C(=O)CCC3,1.2,52.7*,0.5,1,0.5,-40.8
O=C(N/N=C/c1ccc(O)c(O)c1O)/C(=C/c1ccc([N+](=O)[O-])cc1)NC(=O)c1ccccc1,0.3,73.6*,0.3,0.3,-0.8,1.8
O=C(Sc1nnnn1C1CCCCC1)c1cccs1,2.2*,1.0,1,1.6,2.2,20.0
O=C(O)c1ccccc1C(=O)NNc1ccc(F)cc1,1.7,13.6,0.9,1.4,2.1,3.9
Cc1oc(-c2ccc(F)cc2)cc1-c1nn2c(-c3ccoc3C)nnc2s1,1.2,57.5*,0.4,1.2,.,7.0
CC(C)C[C@H](NC(=O)c1nc[nH]c1C(=O)NC1CCN(C(=O)OC(C)(C)C)CC1)C(=O)OCc1ccccc1,0.8,29.7,0.7,0.8,-0.1,21.8
COC(=O)c1ccccc1N/C=C1\CCc2c(c(C)nn2-c2ccccn2)C1=O,0.3,73.9*,0.3,0.1,-5.3,26.2
